E-sel inducer: induces E-selectin expression in human endothelial cells | HUVEC E-selectin immunofluorescence imaging; normalized: neutral wells 0, TNF-alpha wells 100 | 260,000 compounds, 0.37% hits | activation, % at 7.58 µM | P16581;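 active means mean E-selectin-positive cell signal at least 10% of the positive control, reached in at least 60% of replicates, without over 20% cell loss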
Target sequence (P16581 whole entry, looked up): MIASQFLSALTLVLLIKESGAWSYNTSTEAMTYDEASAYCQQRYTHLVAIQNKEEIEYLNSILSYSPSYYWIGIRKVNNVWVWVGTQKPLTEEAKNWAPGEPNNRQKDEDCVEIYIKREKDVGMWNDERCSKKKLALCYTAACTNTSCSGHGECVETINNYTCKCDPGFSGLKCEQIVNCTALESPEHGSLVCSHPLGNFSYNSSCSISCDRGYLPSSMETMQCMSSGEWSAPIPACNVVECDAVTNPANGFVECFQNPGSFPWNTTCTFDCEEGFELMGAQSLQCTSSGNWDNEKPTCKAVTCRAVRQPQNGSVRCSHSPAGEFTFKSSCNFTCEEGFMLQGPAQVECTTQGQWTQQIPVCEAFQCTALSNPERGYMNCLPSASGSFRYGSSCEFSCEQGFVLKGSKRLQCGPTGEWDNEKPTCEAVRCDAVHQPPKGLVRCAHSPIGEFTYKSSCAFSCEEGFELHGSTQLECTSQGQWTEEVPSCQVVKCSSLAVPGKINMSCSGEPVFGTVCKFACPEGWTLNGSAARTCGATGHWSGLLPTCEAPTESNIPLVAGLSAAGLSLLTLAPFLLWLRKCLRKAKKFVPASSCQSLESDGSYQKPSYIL
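assay system = HUVEC, human umbilical vein endothelial cells | input = 3,000 HUVEC seeded per well | medium = EGM-2 growth medium on 0.1% gelatin-coated wells | dosing = one compound dose added by pin transfer | signal = immunofluorescence imaging | read-out basis = % PE-positive cells | control set = TNF-alpha, DMSO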
DENV2 CPE: protects cells from dengue virus 2 cytopathic effect | DENV2-infected cells, cytopathic effect rescue, plate reader | 350,000 compounds, 1.7% hits | CPE inhibition, % at 9.99 µM; in the data active means CPE inhibition above about 20%, passing the limit was not always enough; tested in BHK-21 cells
S100A4 inh HTS: inhibitors of human S100A4 binding to myosin IIA peptide. S100A4/TAMRA-MyoIIA peptide fluorescence polarization. inhibition, % at 10.7 µM. 360,000 compounds, 0.14% hits. AID 652163;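 active means mean inhibition of at least 70% across replicates, with every replicate also reaching that level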
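Material: S100A4 monomer protein / Buffer or medium: 50 mM HEPES pH 7.2, 10 mM CaCl2, 100 mM KCl / Times: 5 min incubation before reading / Benchmarks: neutral control DMSO, positive control TFP / Reagent: labelled myosin peptide probe, 5 nM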
XiGFP reactiv: X-chromosome reactivation activator | XiGFP mouse fibroblasts, % GFP-positive cells imaging, 3 d; cells co-treated with 5-aza-dC sensitizer; scaled so ellipticine positive control = 100% | activation, % at 7.58 µM | 360,000 compounds, 0.055% hits;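 active means mean normalized replicate activation at least 10% and every replicate at or above 10%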
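Material: XiGFP fibroblasts, SV40-immortalized. Buffer or medium: DMEM plus 5-aza-dC sensitizer. Compound: single concentration per compound, delivered by pin transfer. Times: 3 days compound exposure. Controls: ellipticine 6 µM.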
A number is an active result; – = inactive; ? = inconclusive; · = not tested or not shown. Compounds with a hit are over-represented: about 2% of the library has one in this group of screens.

SMILES | E-sel inducer | DENV2 CPE | S100A4 inh HTS | XiGFP reactiv
CCCSc1cc(NCCOC(=O)CCC)c([N+](=O)[O-])c2nonc12 | · | · | · | –
COc1ccc(Cn2cc3c(-c4ccc(F)cc4)nnc-3c3cc(OC)c(OC)cc32)cc1 | – | – | – | 80.5
O=C(Oc1cccc2ccccc12)c1cc(Cl)nc2ccccc12 | – | – | – | –
C[C@@H]1CN([C@H](C)CO)S(=O)(=O)c2ccc(C3=CCCC3)cc2O[C@@H]1CN(C)C(=O)CC1CC1 | – | – | – | –
O=C1OC(c2ccccc2)(N(Nc2ccccc2)c2ccccc2)c2ccccc21 (stereo not drawn) | – | 24 | – | –
COc1ccc(C2N(c3ccccc3)C(=S)N3CCCN23)cc1 (stereo not drawn) | · | · | · | –
Fc1ccc(NC(=S)Nc2cc(-c3ccccc3)[nH]n2)cc1Cl | 30 | – | – | –
CN(C)c1ccc2c(c1)[C@@H]1C[C@H](CC(=O)NCc3ccccc3)O[C@@H](CO)[C@@H]1O2 | – | 21 | – | –
NC(c1csc(Nc2ccc(C(=O)NCCCO)cn2)n1)C1CCCCC1 (stereo not drawn) | – | – | – | –
O=S(=O)(NCc1ccc(F)cc1)c1ccc(Br)cc1Br | – | ? | – | –
C#CCn1c(-c2cccs2)nc2ccccc21 | – | – | – | –
COC(=O)C1=C(C(=O)OC)[C@@H]2Nc3ccccc3[C@@]23C[C@@H](C(=O)OC)N(C(=O)c2cccs2)C3=N1 | – | 67.6 | – | –
Cc1c(C(=O)NCc2ccco2)oc2ccccc12 | 48 | – | – | –
O=S(=O)(c1ccccc1F)N1CC[C@@H]2[C@H]1c1cc(-c3ccccc3F)ccc1N[C@@H]2CO | – | 40 | – | –
CNC[C@H]1Oc2ccc(NC(=O)NC(C)C)cc2C(=O)N([C@@H](C)CO)C[C@@H]1C | – | 28.3 | – | –
CC(N)c1csc(Nc2ccc(C(=O)NCCCO)cn2)n1 (stereo not drawn) | – | 30 | – | –
OC[C@H]1O[C@@H](c2nc(-c3ccc4c(c3)CCO4)no2)[C@H](O)[C@@H](O)[C@H]1O | – | – | – | –
CCOC(=O)C1CCN(c2c(C(=O)c3ccccc3)cnc3ccc(Cl)cc23)CC1 | · | 34 | – | –
Cc1ccc(C(=O)O)cc1N1C(=O)c2cccc3c([N+](=O)[O-])ccc(c23)C1=O | – | – | – | –
COc1ccccc1CNC(=O)C[C@@H]1C[C@H]2c3cc(N(C)C)ccc3O[C@H]2[C@@H](CO)O1 | – | 47 | – | –
COC(=O)C1=C(C)N(C)C(=NCc2cc(OC)c(OC)c(OC)c2)NC1c1ccc(C(F)(F)F)cc1 (stereo not drawn) | – | – | – | –
CO[C@@H]1CN(C)C(=O)c2ccc(NC(=O)Nc3cccc(F)c3)cc2OC[C@H](C)N(C(=O)C2CC2)C[C@@H]1C | – | · | · | –
COc1ccc(NC(=O)N(C)C[C@@H]2Oc3ccc(NC(=O)c4ccncc4)cc3CC(=O)N([C@@H](C)CO)C[C@H]2C)cc1 | 72 | – | – | –
CC(C)(C)c1ccc(Nc2n[nH]c3ccccc23)cc1 | – | 66 | – | –
CC(=O)Nc1ccc(S(=O)(=O)N(C)CC(=O)NC2CCCC(C)C2C)cc1 (stereo not drawn) | · | · | – | –
SMILES | E-sel inducer | DENV2 CPE | S100A4 inh HTS | XiGFP reactiv
COCCNC(=S)N1CCN(S(=O)(=O)c2ccc(Cl)s2)CC1 | · | 44.7 | – | –
CN(C)C(=O)c1cccc(-c2ccc3c(c2)[C@@H]2[C@@H](CCN2C(=O)Cc2ccncc2)[C@@H](CO)N3)c1 | – | 104.0 | · | –
COc1cc(C2CC(=O)Oc3c(C(CCN4CCCC(C)C4)c4ccc(N(C)C)cc4)c(OC)cc(OC)c32)cc(OC)c1OC (stereo not drawn) | – | 51 | – | –
Cc1noc(C)c1NC(=O)N[C@H]1C=C[C@@H](CC(=O)NCc2ccc(Cl)c(Cl)c2)O[C@H]1CO | – | · | · | –
COc1ccc(C#Cc2ccc3c(c2)O[C@@H](CN(C)C(=O)Nc2cccc(OC)c2)[C@H](C)CN([C@@H](C)CO)S3(=O)=O)cc1 | 35.2 | – | – | –
Cc1ccccc1S(=O)(=O)N1CC[C@@H]2[C@H]1c1cc(-c3ccccc3F)ccc1N[C@@H]2CO | – | – | – | –
CSC(=Nc1ccccc1)Nc1ccccc1 | – | – | – | –
COc1ccc(CC(=O)n2[nH]c(=O)ccc2=O)cc1OC | · | – | – | –
CCCCOCCCNC(=O)C[C@@H]1C[C@@]2(C(=O)OC)CC(C)(C)CC=C2N(Cc2ccc3c(c2)OCO3)C1=O | – | 28 | – | –
O=C(Nc1ccc(Cl)cc1)N[C@H]1CC[C@H](CCNC(=O)c2ccccc2F)O[C@@H]1CO | – | – | 81 | –
Fc1cccc(CSc2nc3ncc(Cl)cc3[nH]2)c1 | · | – | – | –
Cc1ccc(S(=O)(=O)NCC[C@@H]2CC[C@H](NC(=O)CCN3CCCCC3)[C@H](CO)O2)cc1 | – | 72.6 | – | –
CC(C)c1ccc(/C=N/N2CCN(c3ccccn3)CC2)cc1 | – | 47 | – | –
Cc1ccc(S(=O)(=O)Nc2ccc3c(c2)CC(=O)N([C@H](C)CO)C[C@@H](C)[C@@H](CN(C)C(=O)Nc2ccc(F)cc2)O3)cc1 | – | 25 | – | –
CSc1ccc(/C=C/C(=O)OCC(=O)N2CCN(S(=O)(=O)c3ccc(C)cc3C)CC2)cc1 | · | 25 | – | –
COC(=O)[C@@]1(Cc2ccccc2CN=[N+]=[N-])COC(c2ccc(OCCCO)cc2)=N1 | · | 27 | – | ·
C[C@@H](CO)NC(=O)c1ccc2c3n(nc2c1)-c1ccccc1CO3 | – | 39.8 | – | –
COCC(=O)NC[C@@H]1[C@@H](c2ccc(-c3ccccc3)cc2)[C@H](CO)N1C(C)=O | – | 40.6 | – | –
COc1ccc(C(C)=O)cc1Cn1c(C)c(C(=O)NCC(C)C)sc1=O | · | – | – | –
CN(CC(=O)N1CCc2ccccc2C1)S(=O)(=O)c1ccc2c(c1)c(=O)n(C)c(=O)n2C | – | – | – | –
COc1ccc(-c2ccc([C@H]3[C@H]4CN(C(=O)NC(C)C)CCCCN4[C@H]3CO)cc2)cc1 | – | · | · | –
COc1ccc([C@H]2C[C@H](O)[C@@H](n3cc(COC(=O)c4ccccc4)nn3)CN2Cc2cccs2)cc1 | – | – | – | –
COc1ccc(C(=O)NC(=S)Nc2ccc(S(=O)(=O)Nc3cc(OC)ncn3)cc2)cc1 | – | – | – | –
CCc1ccccc1NC(=O)Cn1nc(C)n2cccc2c1=O | · | – | – | –
O=C(COC(=O)c1ccccc1)NC(=O)NC1CCCC1 | – | – | – | –
